Series [1] concerns Mus musculus. Kind of series: Toxicity in fasting C57BL/J6 mouse assessed as glucose level at 50 mg/kg, po measured after 60 mins. Type of series: organism-based. More on the design: dose 50 mg/kg, route oral. To be noted: in vivo, 1 h. The method in brief: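 Eight-week-old male C57BL/6 mice were fasted 6 h with free access to water, then dosed orally with compound or 0.5% methylcellulose vehicle, with no glucose challenge. Blood glucose was followed up to 360 min, n = 6 per group.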

A short description of series [2]: Tmax in female Sprague-Dawley rat at 500 mg/kg, po measured on day 14. The arrangement: dose 500 mg/kg, route oral. To be noted: in vivo. Type of series: ADME, organism-based. The essentials: (§1)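 Sprague–Dawley rats of both sexes, 5 weeks old at arrival, received daily oral gavage at 0, 250, 500 or 1000 mg/kg/day for 14 days. Vehicle was 0.5% methylcellulose at 10 mL/kg. Toxicokinetics were taken on Day 1 and Day 14. Necropsy was by Day 15. Testis was fixed in modified Davidson's fixative, paraffin-sectioned and H&E-stained, with histopathology on control and high-dose groups only.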

Series [3] can be described thus: AUC in Sprague-Dawley rat at 3 mg/kg, iv and 10 mg/kg, po. Type of series: ADME, organism-based. To be noted: plasma. The method in brief:
(§2)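 Male ICR mice and 7-week-old SD rats received a 3 mg/kg intravenous bolus or a 10 mg/kg oral gavage dose. Plasma was deproteinized with acetonitrile (2 volumes) and compound measured by HPLC. Parameters came from noncompartmental analysis.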

Series [4] can be described thus: Oral bioavailability in ICR mouse at 10 mg/kg. Particulars: in vivo; call rule not given here. The format is ADME, organism-based. The essentials:
(§3)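 Male ICR mice and 7-week-old SD rats received a 3 mg/kg iv bolus or a 10 mg/kg oral gavage dose. Plasma was precipitated with 2 volumes of acetonitrile and analysed by HPLC. Parameters came from noncompartmental analysis.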

Series [5] in a line: Tmax in male Sprague-Dawley rat at 250 mg/kg, po measured on day 14. To be noted: in vivo. Type of series: ADME, organism-based. More on the design: dose 250 mg/kg, route oral. The essentials:
as §1

Series [6] can be described thus: Cmax in male Sprague-Dawley rat at 250 mg/kg, po measured on day 1. The arrangement: dose 250 mg/kg, route oral. Type of series: ADME, organism-based. To be noted: in vivo. The method in brief: (§4)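 Sprague–Dawley rats, 5 weeks old at arrival, both sexes. Given the compound by oral gavage once daily for 14 days at 0, 250, 500 or 1000 mg/kg/day, with 0.5% methylcellulose as vehicle. Toxicokinetic parameters were determined on Day 1 and Day 14.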

Series [7] has as its target Cytochrome P450 2C19 (Homo sapiens, UniProt P33261). The experiment in a line: Inhibition of CYP2C19 in human liver microsomes. Type of series: ADME. The method in brief: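 Pooled human liver microsomes (0.25 mg/mL) with a CYP-selective substrate and test compound, preincubated at 37 °C. Stopped on ice with ice-cold acetonitrile, centrifuged, and the supernatant analysed by LC–MS/MS.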

The test system of series [8] is Salmonella typhimurium. Kind of series: Genotoxicity in Salmonella typhimurium TA100 assessed as increase in number of revertants at 1.5 to 5000 ug/plate by Ames test in absence of S9 fraction. Particulars: salmonella enterica subsp. enterica serovar typhimurium. Type of series: toxicity, organism-based. The method in brief: (§5)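 Ames reverse mutation test by direct plate incorporation in S. typhimurium TA98 and TA100, with or without Aroclor 1254-induced rat liver S9 mix. Compound in DMSO at 1.5–5000 µg/plate, plated in top agar, incubated 37 °C for about 50 h, then revertant colonies counted. Plates were checked for precipitation and cytotoxicity. A positive was a reproducible, dose-related increase in revertants of more than 2-fold.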

Series [9] deals with T1, Cytochrome P450 2B6 (Homo sapiens, UniProt P20813).
T1 sequence (P20813 whole entry): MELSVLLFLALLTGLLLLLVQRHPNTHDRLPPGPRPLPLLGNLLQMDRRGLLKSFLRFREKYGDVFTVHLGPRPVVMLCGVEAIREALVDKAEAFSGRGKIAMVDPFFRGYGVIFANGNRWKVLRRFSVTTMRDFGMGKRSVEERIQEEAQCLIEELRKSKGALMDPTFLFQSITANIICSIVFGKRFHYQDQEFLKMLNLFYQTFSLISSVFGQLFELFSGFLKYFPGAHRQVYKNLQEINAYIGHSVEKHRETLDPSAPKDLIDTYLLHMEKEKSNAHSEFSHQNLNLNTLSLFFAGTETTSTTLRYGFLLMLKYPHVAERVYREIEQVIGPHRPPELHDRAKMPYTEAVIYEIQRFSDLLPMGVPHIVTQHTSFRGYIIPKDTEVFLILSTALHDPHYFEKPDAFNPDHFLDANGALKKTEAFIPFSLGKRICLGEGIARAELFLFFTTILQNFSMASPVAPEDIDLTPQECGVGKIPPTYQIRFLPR
Kind of series: Inhibition of CYP2B6 in human liver microsomes. Type of series: ADME. The method in brief: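 Pooled human liver microsomes at 0.25 mg/mL, each with a CYP-selective substrate and test compound up to 25 µM, preincubated at 37 °C. It is stopped on ice with ice-cold acetonitrile and centrifuged, and the supernatant is analysed by LC–MS/MS.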

Series [10] in a line: AUC (0 to t) in male Sprague-Dawley rat at 1000 mg/kg, po measured on day 14. Type of series: ADME, organism-based. To be noted: plasma. More on the design: dose 1000 mg/kg, route oral. The method in brief:
as §4

Series [11] in a line: Cmax in male Sprague-Dawley rat at 250 mg/kg, po measured on day 14. Type of series: ADME, organism-based. More on the design: dose 250 mg/kg, route oral. Particulars: in vivo. The method in brief: as §4
Series [12] in a line: Tmax in male Sprague-Dawley rat at 1000 mg/kg, po measured on day 1. Type of series: ADME, organism-based. More on the design: dose 1000 mg/kg, route oral. Particulars: in vivo. The essentials:
as §1

Series [13] in a line: Cmax in male Sprague-Dawley rat at 500 mg/kg, po measured on day 14. The arrangement: dose 500 mg/kg, route oral. Type of series: ADME, organism-based. Particulars: in vivo. The essentials: as §4
Series [14] is described as follows: Cmax in female Sprague-Dawley rat at 1000 mg/kg, po measured on day 1. Particulars: in vivo. The arrangement: dose 1000 mg/kg, route oral. Type of series: ADME, organism-based. The essentials: as §4
A short description of series [15]: Cmax in female Sprague-Dawley rat at 500 mg/kg, po measured on day 1. The format is ADME, organism-based. The arrangement: dose 500 mg/kg, route oral. To be noted: in vivo. The essentials: as §4
Series [16] can be described thus: Volume of distribution at steady state in ICR mouse at 3 mg/kg, iv and 10 mg/kg, po. Particulars: in vivo, read-out: Vdss. The format is ADME, organism-based. The method in brief:
as §3

Series [17] has as its system Salmonella typhimurium. The experiment in a line: Cytotoxicity in Salmonella typhimurium TA100 at 1.5 to 5000 ug/plate in absence of S9 fraction. Type of series: organism-based. Particulars: salmonella enterica subsp. enterica serovar typhimurium. The essentials:
as §5

For series [18], the target named is Cytochrome P450 3A4 (Homo sapiens, UniProt P08684). The experiment in a line: Induction of CYP3A4 in human liver microsomes up to 25 to 50 uM. Type of series: ADME.
Chain of Cytochrome P450 3A4 (P08684 whole entry): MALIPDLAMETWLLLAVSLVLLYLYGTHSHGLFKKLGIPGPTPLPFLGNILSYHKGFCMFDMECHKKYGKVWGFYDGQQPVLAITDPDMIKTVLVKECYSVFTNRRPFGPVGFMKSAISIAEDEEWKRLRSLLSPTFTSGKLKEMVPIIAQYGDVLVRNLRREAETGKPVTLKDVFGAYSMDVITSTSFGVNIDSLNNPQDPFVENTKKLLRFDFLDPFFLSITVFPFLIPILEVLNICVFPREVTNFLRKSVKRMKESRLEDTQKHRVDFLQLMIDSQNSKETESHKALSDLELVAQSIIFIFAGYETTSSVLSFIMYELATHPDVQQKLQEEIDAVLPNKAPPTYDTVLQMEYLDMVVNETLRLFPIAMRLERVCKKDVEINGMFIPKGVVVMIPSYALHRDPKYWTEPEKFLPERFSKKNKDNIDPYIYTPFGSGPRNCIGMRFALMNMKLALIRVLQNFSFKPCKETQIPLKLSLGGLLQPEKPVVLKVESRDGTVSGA
Series [19] is described as follows: Clearance in Sprague-Dawley rat at 3 mg/kg, iv and 10 mg/kg, po. To be noted: in vivo. Type of series: ADME, organism-based. The method in brief:
as §2

Series [20] is described as follows: AUC (0 to t) in female Sprague-Dawley rat at 1000 mg/kg, po measured on day 14. The format is ADME, organism-based. The arrangement: dose 1000 mg/kg, route oral. Particulars: plasma. The essentials:
as §4

Series [21] relates to Mus musculus. The experiment in a line: Toxicity in C57BL/J6 db/db mouse assessed as effect on body weight at 50 mg/kg, po. Type of series: organism-based. The arrangement: dose 50 mg/kg, route oral. Particulars: in vivo.

Data on one compound can be found in ChEMBL document CHEMBL3232870, “Discovery of 3-(4-methanesulfonylphenoxy)-N-[1-(2-methoxy-ethoxymethyl)-1H-pyrazol-3-yl]-5-(3-methylpyridin-2-yl)-benzamide as a novel glucokinase activator (GKA) for the treatment of type 2 diabetes mellitus” (Bioorg Med Chem, 2014).

Each structure is given as a SMILES string.

Chain of Cytochrome P450 2C19 (P33261 whole entry): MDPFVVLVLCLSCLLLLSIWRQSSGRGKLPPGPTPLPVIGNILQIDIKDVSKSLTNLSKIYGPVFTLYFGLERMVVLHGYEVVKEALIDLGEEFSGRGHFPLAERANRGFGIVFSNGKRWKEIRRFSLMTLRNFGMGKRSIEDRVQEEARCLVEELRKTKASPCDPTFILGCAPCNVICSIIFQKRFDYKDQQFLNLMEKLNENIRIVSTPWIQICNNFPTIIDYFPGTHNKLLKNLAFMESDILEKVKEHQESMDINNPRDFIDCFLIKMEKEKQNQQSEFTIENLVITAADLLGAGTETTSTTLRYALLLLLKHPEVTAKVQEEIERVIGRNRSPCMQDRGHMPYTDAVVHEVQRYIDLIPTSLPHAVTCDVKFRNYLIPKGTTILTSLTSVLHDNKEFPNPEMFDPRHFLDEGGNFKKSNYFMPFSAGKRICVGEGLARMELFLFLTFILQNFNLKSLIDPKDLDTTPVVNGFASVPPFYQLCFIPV

As for `COCCOCn1ccc(NC(=O)c2cc(Oc3ccc(S(C)(=O)=O)cc3)cc(-c3ncccc3C)c2)n1`, the Activity in [1] is more than 60 mg/dL; in series [8], “Non-toxic”; in series [17], “Non-toxic”; in series [18], “Not Active”; in [21] it was “Non-toxic”. The Tmax worked out at 1.3 h in series [2], 3 h in series [5] and 4 h in series [12]. For the same compound, the AUC in [3] stood at 3800 ng·h/mL. This compound yielded a bioavailability in series [4] of 24%. For the same compound, the Cmax in [6] came to 3060 ng/mL; in [11], 1820 ng/mL; in [13], 2800 ng/mL; in series [14], 7590 ng/mL; in [15], 4300 ng/mL. Moreover, the “inhibition (INH)” value in [7] and in [9] was “Not Active” throughout. Also, the results for the AUC(0-t) in series [10] and in [20] were 25000 ng·h/mL and 24000 ng·h/mL, respectively. In [16], the Vd was 0.18 L/kg. The compound also had a clearance in series [19] of 9.83 mL/min/kg.
